Test results as given in ChEMBL document CHEMBL1806376, “Synthesis and biological properties of macrolactam analogs of the natural product macrolide (-)-A26771B” (2011).
In brackets after ≈: the same amount, converted by molar mass.

Columns and labels:
Assay type in all cases: functional
Haemophilus influenzae [1] = test: Antibacterial activity against Haemophilus influenzae ATCC 31517 by broth microdilution method
In short: (§1)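 MIC values determined by broth microdilution following the CLSI method.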

Enterococcus faecalis = test: Antibacterial activity against Enterococcus faecalis ATCC 29212 by broth microdilution method; in short: as §1
Streptococcus pneumoniae [2] = test: Antibacterial activity against Streptococcus pneumoniae ATCC 49619 by broth microdilution method; in short: as §1
Staphylococcus aureus [3] = test: Antibacterial activity against Staphylococcus aureus ATCC 13709 by broth microdilution method; in short: as §1
Staphylococcus aureus [4] = test: Antibacterial activity against methicillin-resistant Staphylococcus aureus Sa2 by broth microdilution method
In short: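 Broth microdilution run according to the CLSI method.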

Staphylococcus aureus [5] = test: Antibacterial activity against Staphylococcus aureus ATCC 25923 by broth microdilution method in presence of 10% human serum
In short: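 MIC determined by broth microdilution per the CLSI method, with 10% human serum added to the medium.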

Haemophilus influenzae [6] = test: Antibacterial activity against efflux knock-out Haemophilus influenzae LS2 by broth microdilution method; in short: as §1
Pseudomonas aeruginosa = test: Antibacterial activity against Pseudomonas aeruginosa ATCC 27853 by broth dilution method; in short: as §1
Escherichia coli = test: Antibacterial activity against Escherichia coli ATCC 25922 by broth microdilution method; in short: as §1
Enterococcus faecium = test: Antibacterial activity against Enterococcus faecium 1 by broth microdilution method; in short: as §1
Staphylococcus aureus [7] = test: Antibacterial activity against Staphylococcus aureus ATCC 25923 by broth microdilution method; in short: as §1
Streptococcus pneumoniae [8] = test: Antibacterial activity against Streptococcus pneumoniae Pen9 IV381-221 by broth microdilution method; in short: as §1
Staphylococcus aureus [9] = test: Antibacterial activity against Staphylococcus aureus oxford by broth microdilution method; in short: as §1
[10] = Haemophilus influenzae, ATCC 31517, read-out: MIC
[11] = Enterococcus faecalis, ATCC 29212, read-out: MIC
[12] = Streptococcus pneumoniae, ATCC 49619, read-out: MIC
[13] = Staphylococcus aureus, ATCC 13709, read-out: MIC
[14] = Staphylococcus aureus, Sa2, read-out: MIC
[15] = Staphylococcus aureus, ATCC 25923, read-out: MIC
[16] = Haemophilus influenzae, LS2, read-out: MIC
[17] = Enterococcus faecium, 1, read-out: MIC
[18] = Streptococcus pneumoniae, Pen9 IV381-221, read-out: MIC
[19] = Staphylococcus aureus, oxford, read-out: MIC

Row | Compound | MIC (Haemophilus influenzae [1]; [10]) | MIC (Enterococcus faecalis; [11]) | MIC (Streptococcus pneumoniae [2]; [12]) | MIC (Staphylococcus aureus [3]; [13]) | MIC (Staphylococcus aureus [4]; [14]) | MIC (Staphylococcus aureus [5]; [15]) | MIC (Haemophilus influenzae [6]; [16]) | MIC (Pseudomonas aeruginosa) | MIC (Escherichia coli) | MIC (Enterococcus faecium; [17]) | MIC (Staphylococcus aureus [7]; [15]) | MIC (Streptococcus pneumoniae [8]; [18]) | MIC (Staphylococcus aureus [9]; [19]) | other results
1 | CC(=O)O[C@H]1CCCCCCCCC[C@@H](C)OC(=O)/C=C/C1=O | 32 µg/mL (≈ 98.6 µM) | 4 µg/mL (≈ 12.3 µM) | 2 µg/mL (≈ 6.16 µM) | 0.5 µg/mL (≈ 1.54 µM) | 0.5 µg/mL (≈ 1.54 µM) | 16 µg/mL | 4 µg/mL (≈ 12.3 µM) | > 64 µg/mL | > 64 µg/mL | 2 µg/mL (≈ 6.16 µM) | 1 µg/mL (≈ 3.08 µM) | 4 µg/mL (≈ 12.3 µM) | 1 µg/mL (≈ 3.08 µM) | 
2 | CO[C@H]1CCCCCCCCC[C@@H](C)OC(=O)C2OC2C1=O (stereo in doubt; 16b) |  | > 64 µg/mL |  |  |  |  |  |  | > 64 µg/mL |  |  |  |  | MIC (Streptococcus pneumoniae [2]): >64 µg/mL; MIC (Staphylococcus aureus [3]): >64 µg/mL; MIC (Enterococcus faecium): >64 µg/mL; MIC (Staphylococcus aureus [7]): >64 µg/mL; MIC (Streptococcus pneumoniae [8]): >64 µg/mL; MIC (Staphylococcus aureus [9]): >64 µg/mL
3 | CC(=O)N(CCOc1ccccc1)C1CC(=O)[C@@H](OC(=O)CCC(=O)OC(C)(C)C)CCCCCCCCC[C@@H](C)OC1=O (stereo partly specified) | > 32 µg/mL | > 32 µg/mL | > 32 µg/mL | > 32 µg/mL | > 32 µg/mL | > 32 µg/mL | > 32 µg/mL | > 32 µg/mL | > 32 µg/mL | > 32 µg/mL | > 32 µg/mL | > 32 µg/mL | > 32 µg/mL | 
4 | C[C@@H]1CCCCCCCCC[C@H](OC(=O)CCC(=O)OC(C)(C)C)C(=O)/C=C/C(=O)O1 | > 32 µg/mL | 2 µg/mL (≈ 4.56 µM) | 2 µg/mL (≈ 4.56 µM) | 2 µg/mL (≈ 4.56 µM) | 0.5 µg/mL (≈ 1.14 µM) | > 32 µg/mL | 8 µg/mL (≈ 18.2 µM) | > 32 µg/mL | > 32 µg/mL |  | 8 µg/mL (≈ 18.2 µM) | 1 µg/mL (≈ 2.28 µM) | 2 µg/mL (≈ 4.56 µM) | 
5 | COC1CCCCCCCCC[C@@H](C)NC(=O)/C=C/C1=O (single isomer, unassigned; diastereomer 2) |  | 2 µg/mL (≈ 6.77 µM) |  |  |  |  |  |  |  | 0.5 µg/mL (≈ 1.69 µM) |  |  |  | MIC (Haemophilus influenzae [1]): 2 µg/mL (≈ 6.77 µM); MIC (Streptococcus pneumoniae [2]): 2 µg/mL (≈ 6.77 µM); MIC (Staphylococcus aureus [3]): 0.5 µg/mL (≈ 1.69 µM); MIC (Staphylococcus aureus [4]): 0.5 µg/mL (≈ 1.69 µM); MIC (Staphylococcus aureus [5]): 8 µg/mL; MIC (Haemophilus influenzae [6]): 0.25 µg/mL (≈ 0.846 µM); MIC (Staphylococcus aureus [7]): 1 µg/mL (≈ 3.38 µM); MIC (Streptococcus pneumoniae [8]): 8 µg/mL (≈ 27.1 µM); MIC (Staphylococcus aureus [9]): 0.5 µg/mL (≈ 1.69 µM)
6 | CO[C@H]1CCCCCCCCC[C@@H](C)OC(=O)C2OC2C1=O (single isomer, unassigned; diastereomer 1) | > 64 µg/mL |  | 64 µg/mL (≈ 205 µM) | 32 µg/mL (≈ 102 µM) | > 64 µg/mL | > 64 µg/mL | > 64 µg/mL | > 64 µg/mL |  | 32 µg/mL (≈ 102 µM) | 64 µg/mL (≈ 205 µM) | 64 µg/mL (≈ 205 µM) | 64 µg/mL (≈ 205 µM) | MIC (Enterococcus faecalis): 64 µg/mL (≈ 205 µM)
7 | CO[C@H]1CCCCCCCCC[C@@H](C)OC(=O)C(Sc2ccccc2)CC1=O (stereo partly specified) | > 64 µg/mL | > 64 µg/mL | 2 µg/mL (≈ 4.92 µM) | 1 µg/mL (≈ 2.46 µM) | 2 µg/mL (≈ 4.92 µM) | 16 µg/mL | 2 µg/mL (≈ 4.92 µM) | > 64 µg/mL | > 64 µg/mL | > 64 µg/mL | 1 µg/mL (≈ 2.46 µM) | 1 µg/mL (≈ 2.46 µM) | 1 µg/mL (≈ 2.46 µM) | 
8 | C[C@@H]1CCCCCCCCC[C@H](OC(=O)CCC(=O)OC(C)(C)C)C(=O)c2[nH]ncc2C(=O)O1 | > 64 µg/mL | > 64 µg/mL | > 64 µg/mL | > 64 µg/mL | > 64 µg/mL | > 64 µg/mL | 8 µg/mL (≈ 16.7 µM) | > 64 µg/mL | > 64 µg/mL | > 64 µg/mL | > 64 µg/mL | 32 µg/mL (≈ 66.9 µM) | > 64 µg/mL | 
9 | CO[C@H]1CCCCCCCCC[C@@H](C)OC(=O)/C(C)=C/C1=O | > 64 µg/mL | > 64 µg/mL | > 64 µg/mL | > 64 µg/mL | > 64 µg/mL | > 64 µg/mL | > 64 µg/mL | > 64 µg/mL | > 64 µg/mL | > 64 µg/mL | > 64 µg/mL | > 64 µg/mL | > 64 µg/mL | 
10 | CO[C@H]1CCCCCCCCC[C@@H](C)OC(=O)CCC1=O | > 64 µg/mL | > 64 µg/mL | > 64 µg/mL | > 64 µg/mL | > 64 µg/mL | > 64 µg/mL | 64 µg/mL (≈ 214 µM) | > 64 µg/mL | > 64 µg/mL | > 64 µg/mL | > 64 µg/mL | > 64 µg/mL | > 64 µg/mL | 
